MrgX1 antagonist: human MrgX1 receptor antagonism, primary screen; AID 588676; actives 1.3% (n = 310,000); MRGX1-HEK293 calcium flux, Fluo-4, BAM8-22 antagonism; hits give low values; Q96LB2; B-score at 10 µM;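 active = calcium-response B-score plate-corrected more than 3 library SD below zero, starting fluorescence within 5 deviations, no agonist response on first addition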;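 note: peak minus trough fluorescence over baseline after final BAM8-22 challenge near maximal dose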
Target sequence (Q96LB2 whole entry, looked up): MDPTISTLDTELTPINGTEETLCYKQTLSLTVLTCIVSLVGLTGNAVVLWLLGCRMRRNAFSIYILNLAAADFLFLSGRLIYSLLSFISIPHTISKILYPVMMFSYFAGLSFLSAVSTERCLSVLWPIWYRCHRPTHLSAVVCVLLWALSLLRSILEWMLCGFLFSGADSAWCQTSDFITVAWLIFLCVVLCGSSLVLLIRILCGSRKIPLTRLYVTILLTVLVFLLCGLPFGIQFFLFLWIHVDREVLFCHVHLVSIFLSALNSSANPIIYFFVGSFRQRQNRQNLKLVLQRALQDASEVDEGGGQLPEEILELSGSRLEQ
MrgX1 agonist: human MrgX1 receptor agonism, primary screen | B-score at 10 µM | Q96LB2 | actives 0.44% (n = 310,000) | AID 588627 | MrgX1-HEK293 cells, Fluo-4 calcium fluorescence, agonist mode; hits give high values;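 active = calcium response B-score plate-corrected fluorescence ratio at least 3 library SD, with starting fluorescence B-score inside 5 SD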
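Material: MrgX1-expressing HEK293 cells; input: 15,000 cells per well; doses: test compound given as first of three sequential additions; schedule: overnight plating before 1 h dye loading; technique: Fluo-4 NW calcium-flux fluorescence, kinetic read; evaluation: baseline-normalised fluorescence change ratio, B-scored; control set: plate-wise positive and negative controls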
RGS4 inh: inhibitors of human RGS4 | P49798 | HEK293 M3R/RGS4 inducible, Fluo-4 calcium flux; hits give high values; triggered by carbachol at its EC20 | B-score at 10 µM | actives 0.45% (n = 310,000);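 active = B-score, a plate-corrected calcium signal, over three deviations above library mean, with baseline fluorescence within five deviations of library mean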;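 note: RGS4 expression induced by doxycycline in cells with stable M3 receptor; B-score is computed from the integrated fluorescence ratio over baseline after carbachol; higher B-score means a larger calcium signal and so more RGS4 inhibition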
Target sequence (P49798 whole entry, looked up): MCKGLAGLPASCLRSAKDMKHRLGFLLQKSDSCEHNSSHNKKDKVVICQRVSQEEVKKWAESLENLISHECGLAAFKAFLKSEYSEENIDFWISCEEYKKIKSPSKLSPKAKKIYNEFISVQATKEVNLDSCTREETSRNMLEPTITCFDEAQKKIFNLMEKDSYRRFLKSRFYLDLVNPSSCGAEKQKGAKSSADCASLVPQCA
MrgX1 PAM: allosterically activates human MrgX1 receptor signaling; actives 0.63% (n = 310,000); MrgX1-HEK293, Fluo-4 calcium flux, FDSS; hits give high values; B-score at 10 µM; AID 588675; Q96LB2;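 active = plate-corrected calcium response at least 3 library SD above typical, normal starting fluorescence, not activating the receptor alone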;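 note: compound read alongside a low EC10 to EC30 dose of BAM8-22 agonist; peak minus trough fluorescence over baseline measured at the second addition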
RGS4 act: potentiators or activators of RGS4; HEK293 M3R/inducible RGS4, carbachol calcium flux Fluo4; hits give low values; B-score at 10 µM; actives 0.92% (n = 310,000);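 active = B-score of the integrated calcium signal more than 4 SD below the library mean, with starting fluorescence not abnormally high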;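 note: negative B-score means reduced calcium response which marks RGS4 activation or potentiation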
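Test system: HEK293 cells with stable M3R and inducible RGS4; also added: carbachol at ECmax as muscarinic agonist stimulus; schedule: dye loading 30 min 37 °C, buffer rest 30 min RT; technique: kinetic calcium fluorescence imaging with Fluo4-AM dye, 2 µM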
Numbers stand for hits; . = inactive; / = no result shown. Sampled rows, rich in hits. Any-hit rate of the full collection: about 3.5%.

SMILES	MrgX1 antagonist	MrgX1 agonist	RGS4 inh	MrgX1 PAM	RGS4 act
CCOC(=O)C1CCN(c2cc3c(cc2NC(=O)c2ccccc2OCC)n(C)c(=O)n3C)CC1	.	.	.	.	-7.8
COc1ccc(C(=O)NC(=S)Nc2nc(C)cc(C)n2)cc1Br	.	.	.	.	.
COc1cccc(N2C(=O)CC(NNc3nc4ccccc4s3)C2=O)c1 (configuration not stated)	.	29.9	.	.	.
CCN(CC)c1ccc(/C=C2\SC(N)=NC2=O)cc1	.	33.1	.	.	.
Cc1cc(NS(=O)(=O)c2ccc(Nc3nc(-c4sc(NC(=O)c5ccccc5)nc4C)cs3)cc2)no1	.	.	.	.	-11
Cc1ccc(-n2c3nc(=O)[nH]c(=O)c-3cc3cc([N+](=O)[O-])ccc32)cc1	.	53	.	.	.
CCOc1ccc(CC(=O)Nc2cc(=O)n(C)c(=O)n2C)cc1	.	.	.	.	.
Cc1cccc(NC(=O)CSc2nc3ccccc3nc2N2CC(C)OC(C)C2)c1 (configuration not stated)	.	.	.	.	.
O=C(N/N=C/c1ccncc1)c1ccc(NS(=O)(=O)c2cccs2)cc1	.	.	.	9.6	.
CCN1C(=O)/C(=C/C=C2\N(CC)c3cc(S(=O)(=O)N(C)C)ccc3N2c2ccccc2)SC1=S	.	36	.	.	.
Cc1cccn2c(=O)c3cc(C(=O)NC(C)c4ccccc4)c(=N)n(CCCn4ccnc4)c3nc12 (configuration not stated)	.	.	.	.	.
O=C(N/C(=C\c1cccnc1)C(=O)N1CCOCC1)c1ccco1	-5	.	.	.	.
CCOC(=O)Cn1c(COc2ccccc2OC)[n+](C)c2ccccc21	.	.	.	.	.
CCOc1ccccc1/C=N/NC(=O)CNC(=O)c1cccs1	.	.	.	.	.
COc1ccc(CNC(=O)COc2cccnc2[N+](=O)[O-])cc1OC	.	.	.	6.93	.
COc1ccc(C(CCNCc2ccc(OC(C)C)cc2)C(C)C)cc1 (configuration not stated)	-5.4	.	.	.	.
CC1C(=NO)C(C)C(c2ccc(N(C)C)cc2)NC1c1ccc(N(C)C)cc1 (configuration not stated)	.	.	.	13.6	.
O=C(NC1CCCC1)c1sc(=S)n2c1[nH]c(=O)c1ccccc12	.	60.4	.	.	.
CCOC(=O)Nc1ccc2c(c1)N(C(=O)CCN(CC)CC)c1ccccc1S2=O (configuration not stated)	.	30	.	.	.
COc1ccc(S(=O)(=O)N(C)CC(=O)NCCC2=CCCCC2)cc1OC	-5.91	.	.	.	.
C=CC[n+]1c(-c2ccc(C)cc2)csc1Nc1c(C)n(C)n(-c2ccccc2)c1=O	.	.	.	.	-7.9
CC1(C)CC2CC(C)(CN2S(=O)(=O)c2ccc(C(=O)Nc3cc(S(=O)(=O)N4CCOCC4)ccc3Cl)cc2)C1 (configuration not stated)	.	.	.	.	-7.2
CC1=NN(c2ccc(Br)cc2)C(=O)/C1=C/c1cccs1	.	.	.	14	.
Cc1cc(C)cc(C(=O)Nc2cc3c4c(c2)CC(=O)N4CCC3)c1	.	.	.	.	.
C[C@H]([C@H](O)c1ccccc1)N(C)C(=O)CN	.	.	.	.	.
SMILES	MrgX1 antagonist	MrgX1 agonist	RGS4 inh	MrgX1 PAM	RGS4 act
O=S(=O)(CCSc1nc2ccccc2o1)c1nc2ccccc2s1	.	.	.	.	.
COc1cc2c(cc1OC)C(C)N(C(=O)c1cc3c(s1)-c1ccccc1OC3)CC2 (configuration not stated)	.	.	.	.	.
CC1CC1C(=O)N(C)CC(=O)Nc1cccc(F)c1 (configuration not stated)	.	.	.	.	.
O=C1CC(c2ccc(O)c(O)c2)Oc2c1ccc(O)c2O (configuration not stated)	.	.	/	.	/
COc1ccccc1NC1=C(Cl)C(=O)N(c2ccccc2)C1=O	.	.	.	10.9	.
COc1cccc(/C=N/NC(=O)c2ccccc2N(Cc2ccccc2)S(=O)(=O)c2ccccc2)c1OC	.	.	.	.	.
COc1cc(N2CCCC2)c(OC)cc1/C=C(/C#N)c1ccc(Br)cc1	-4.6	.	.	.	.
CSc1nc(NCC(C)C)c2c3c(sc2n1)CN(C)CC3	.	.	.	.	-7.4
COC(=O)C1CCN(S(=O)(=O)Cc2ccccc2)CC1	.	.	.	.	.
COc1ccccc1NC(=O)CCCC(=O)OCC(F)(F)C(F)F	-6.18	.	.	.	.
CCOc1cccc2sc(N(CCCN(C)C)C(=O)c3ccc(S(=O)(=O)N(CC)Cc4ccccc4)cc3)nc12	.	.	.	.	-7.66
Cc1cccc([C@@H]2[C@@H]3C(=O)N(Cc4ccccc4)C(=O)[C@@H]3[C@]3(Cc4ccc(Cl)cc4)C(=O)N(c4ccccc4)C(=O)N23)c1	-6.6	.	.	.	.
CCc1ccc2nc(N(CCCN(C)C)C(=O)c3ccc(S(=O)(=O)N4CCCC4)cc3)sc2c1	.	.	.	.	-10.7
Cc1ccccc1CNS(=O)(=O)c1csc(C(N)=O)c1	.	.	.	.	.
NCCCCCc1nnc(SCc2ccc(Cl)c(Cl)c2)o1	.	.	.	.	-7.1
CC(C)CCC(CCNCc1ccccn1)c1ccc(Cl)cc1 (configuration not stated)	.	.	.	.	.
O=C(N/N=C/c1c(F)cccc1Cl)c1cc(C2CC2)[nH]n1	.	.	.	.	.
Cc1ccc(NC(=O)C2CC2C)c(Cl)c1 (configuration not stated)	.	.	.	.	.
O=C(Oc1ccc2cc(Br)ccc2c1)c1cccnc1	.	.	.	.	.
CCN(C(=O)COC(=O)c1oc2ccc(OC)cc2c1C)C1CCCCC1	.	.	.	.	.
CNC[C@@H](Cc1ccccc1)NC[C@@H](CC1CCCCC1)NCCCc1ccccc1	.	.	.	.	.
N/C(=N\OC(=O)Oc1ccccc1)c1ccc(Cl)cc1	.	.	.	.	-9.5
COc1ccc(-c2csc(NC(=O)CN3C(=O)C4CC=CCC4C3=O)n2)cc1OC (configuration not stated)	.	48	.	.	.
CC(OC(=O)c1cccc(-n2cnnn2)c1)C(=O)N(C)c1ccccc1 (configuration not stated)	.	.	.	.	.
Cc1cc(C)n2nc3ccccc3c2n1	.	.	.	.	.
Cc1cccc2sc(NC(=O)C3CCN(S(=O)(=O)c4cc([N+](=O)[O-])ccc4Cl)CC3)nc12	-6.8	.	.	.	.
CCCCCCCCCCOC(=O)Cn1c(COc2ccc(OC)cc2)[n+](C)c2ccccc21	-9.1	.	.	.	-9.1
O=C(C1CCC1)N1CCc2cc(S(=O)(=O)NC3CCCC3)ccc21	.	.	.	.	.
CCOC(=O)CCN(c1ccccc1)S(=O)(=O)c1ccc(-c2ccc(=O)[nH]n2)s1	.	.	.	.	.
CCOc1ccc(CSC2=NCCN2)cc1[N+](=O)[O-]	.	.	.	.	.
